In the library only some 2.2% were active in any assay of this set; here they are far more common.
M1 ag = activates human CHRM1 receptor. AID 588814. 0.33% of 360,000 active. activation, % at 3 µM. CHO-K1 hM1, Fluo-8 calcium fluorescence, agonist mode; 0% DMSO, 100% acetylcholine EC100. P11229;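 active means activation above the run's mean compound activation plus 3 SD, cut at about 16% in these data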;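 further: peak over basal fluorescence ratio within a 140 s kinetic read after compound addition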
CHRM5 PAM = CHRM5 positive allosteric modulation. P08912. CHO-K1 hM5, Fluo-8 calcium, ACh EC20 PAM; 0% = ACh EC20, 100% = ACh EC100. activation, % at 3 µM. 0.3% of 360,000 active;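 active means activation above the run cutoff, the mean activation of all test compounds plus 3 SD, cut at about 18% in these data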
Target sequence (P08912 whole entry, looked up): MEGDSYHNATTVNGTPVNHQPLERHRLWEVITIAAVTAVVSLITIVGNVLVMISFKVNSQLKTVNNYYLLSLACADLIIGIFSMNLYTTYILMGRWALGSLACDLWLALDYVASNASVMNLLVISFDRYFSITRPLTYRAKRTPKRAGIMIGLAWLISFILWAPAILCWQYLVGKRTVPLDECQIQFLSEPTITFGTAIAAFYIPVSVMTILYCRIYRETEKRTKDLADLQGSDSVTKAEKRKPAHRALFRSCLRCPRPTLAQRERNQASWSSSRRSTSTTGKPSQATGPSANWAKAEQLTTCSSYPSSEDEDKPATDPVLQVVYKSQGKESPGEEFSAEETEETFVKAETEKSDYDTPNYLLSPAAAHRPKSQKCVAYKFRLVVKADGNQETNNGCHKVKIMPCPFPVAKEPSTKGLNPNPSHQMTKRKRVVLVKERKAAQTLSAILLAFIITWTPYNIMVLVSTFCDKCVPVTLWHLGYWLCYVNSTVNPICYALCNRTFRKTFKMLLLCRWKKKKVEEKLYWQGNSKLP
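Assay system – human M5 receptor in CHO-K1 cells · Read-out – % activation, ACh-normalized · Technique – Fluo-8 calcium fluorescence · Dosing – single-point, 3 µM nominal · Incubation – Fluo-8 loading 80 min at 37 °C plus 30 min room temperature · Repeats – singlicate, one well per test compound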
CHRM5 antagonist = CHRM5 antagonism in calcium assay | AID 624040 | CHO-hM5 cells, Fluo-8 calcium fluorescence, ACh EC80 | P08912 | 0.59% of 360,000 active | inhibition, % at 3 µM;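 active means inhibition above a per-plate cutoff, the mean of that plate's test compounds plus 3 SD, cut at about 27% in these data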;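 further: 0% = acetylcholine EC80 with DMSO and 100% = DMSO without agonist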
M1 PAM = potentiates human M1 receptor response to acetylcholine | P11229 | CHO-K1 hM1, Fluo-8 calcium fluorescence, ACh EC20; 0% = ACh EC20, 100% = maximal ACh | activation, % at 3 µM | 0.088% of 360,000 active; in the data active means activation above about 19%, passing the limit was not always enough
M5 ag = agonists of human muscarinic M5 receptor (CHRM5); P08912; CHO-K1 hM5 cells, Fluo-8 calcium fluorescence; 0% DMSO wells, 100% maximal acetylcholine response; activation, % at 3 µM; 0.19% of 360,000 active; AID 624037;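 active means activation above the run's mean over test compounds plus 3 SD, cut at about 23% in these data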;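 further: signal is peak over basal fluorescence ratio across the kinetic read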
CHRM1 antagonist = blocks human M1 muscarinic receptor; inhibition, % at 3 µM; AID 588852; CHO-K1 hM1, Fluo-8 calcium fluorescence, ACh EC80 antagonist; P11229; 1.3% of 360,000 active;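 active means percent inhibition above its own plate's cutoff, namely the mean of that plate's compound wells plus 3 SD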;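 further: peak over basal fluorescence ratio during 140 s after agonist addition; 0% = ACh EC80 plus DMSO and 100% = DMSO alone without agonist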
* = called active by the depositor.

Screening O=C1NC[C@H](c2ccccc2)OC(=O)[C@@H](Cc2ccc(F)cc2)C/C=C\C[C@H]1CC(=O)N(CCO)Cc1ccccc1 returned M1 ag -2, CHRM5 PAM -37, CHRM5 antagonist 17, M1 PAM -14, M5 ag 8 and CHRM1 antagonist 34*.
For O=C1C(=O)N(CCS(=O)(=O)c2ccccc2)c2ccc(Cl)cc21 the results were M1 ag 17*, CHRM5 PAM -6, CHRM5 antagonist 5, M1 PAM 3, M5 ag 4 and CHRM1 antagonist 3.
For COc1ccc(Cc2nnc(NC(=O)CSc3ccccc3)s2)cc1OC the results were M1 ag 14, CHRM5 PAM -1, CHRM5 antagonist -3, M1 PAM 4, M5 ag 28* and CHRM1 antagonist -2.
For CCCCCCCCN1C(=O)[C@H](CC(=O)N2CCCC2)C[C@@]2(C(=O)OCC)CCCC=C12 the results were CHRM5 PAM 2, CHRM5 antagonist -5 and M5 ag -2.
Screening CCCCOc1ccc(N(CC(=O)NC2CCCCC2)C(=O)CCC(=O)Nc2ccccn2)cc1 returned M1 ag -5, CHRM5 PAM 9, CHRM5 antagonist 7, M1 PAM 12, M5 ag -2 and CHRM1 antagonist -11.
For O=Cc1ccccc1OCCOc1ccccc1C=O the results were M1 ag -14, CHRM5 PAM -21, CHRM5 antagonist 21, M1 PAM -34, M5 ag -5 and CHRM1 antagonist 82*.
`Nc1cccc2c(O)cccc12` gave M1 ag 1, CHRM5 PAM 14, CHRM5 antagonist -2, M1 PAM 10, M5 ag 6 and CHRM1 antagonist 0.
`COc1ccc(OCCNC2CCCC2)cc1` gave M1 ag -8, CHRM5 PAM 2, CHRM5 antagonist -3, M1 PAM 10, M5 ag -4 and CHRM1 antagonist -5.
`CN1C[C@@H]2C(c3ccc(Cl)nc3)C3(c4cccnc4)CC2(C3)[C@H]1c1ccccc1` (stereo partly specified) gave M1 ag -14, CHRM5 PAM -1, CHRM5 antagonist 7, M1 PAM -37, M5 ag -12 and CHRM1 antagonist 54*.
For CCOC(=O)C1(C)CCCN1C(=O)c1cccc2ccccc12 (stereo unspecified) the results were M1 ag -4, CHRM5 PAM 3, CHRM5 antagonist -1, M1 PAM 11, M5 ag -1 and CHRM1 antagonist -14.
`Cc1cc2ccccc2n1CCNCc1c(C(=O)N2CCOCC2)nc2ccccn12` gave M1 ag -1, CHRM5 PAM -6, CHRM5 antagonist 75*, M1 PAM 3, M5 ag 245* and CHRM1 antagonist -14.
Screening O=C(OC1CC2CC1[C@H]1CCCCN1C2=O)N1CCN(C(=O)c2ccccc2)CC1 (stereo partly specified) returned CHRM5 PAM -2, CHRM5 antagonist -4 and M5 ag 2.
For CC(=O)c1cccc(NC(=S)NC(=O)Cc2ccc(Cl)cc2)c1 the results were M1 ag 21*, CHRM5 PAM 8, CHRM5 antagonist 16, M1 PAM 12, M5 ag 10 and CHRM1 antagonist -3.
Cc1nc(C)c(C(=O)N2CCCC(C(=O)c3ccc4ccccc4c3)C2)s1 (stereo unspecified) was read as M1 ag -1, CHRM5 PAM -4, CHRM5 antagonist 11, M1 PAM 6, M5 ag 1 and CHRM1 antagonist 5.
`COC(=O)c1ccc(CN2CCC(n3nccc3NC(=O)C3CCCC3)CC2)cc1` gave M1 ag 21*, CHRM5 PAM -7, CHRM5 antagonist 2, M1 PAM -8, M5 ag -4 and CHRM1 antagonist 4.
Screening O=C(c1cccc(S(=O)(=O)N2CCN(c3ccc(F)cc3)CC2)c1)N1CCCC(C(F)(F)F)C1 (stereo unspecified) returned M1 ag -2, CHRM5 PAM -20, CHRM5 antagonist 10, M1 PAM -12, M5 ag 0 and CHRM1 antagonist 34*.
O=C(Cc1ccc(Cl)cc1)Nc1ccc(Cl)cn1 was read as M1 ag -4, CHRM5 PAM 21*, CHRM5 antagonist -8, M1 PAM -3, M5 ag 0 and CHRM1 antagonist -3.
CCOC(=O)N1CCC(NS(=O)(=O)c2ccc(C#N)cc2)CC1 was read as M1 ag -3, CHRM5 PAM 1, CHRM5 antagonist 5, M1 PAM 14, M5 ag -2 and CHRM1 antagonist -16.
`COc1ccc2c(c1OC)C(=O)OC2` gave M1 ag 9, CHRM5 PAM -13, CHRM5 antagonist 12, M1 PAM 9, M5 ag 0 and CHRM1 antagonist 1.
For COc1ccc(C2C(C(=O)O)CCC(=O)N2c2ccc(OC)cc2)cc1 (stereo unspecified) the results were M1 ag 0, CHRM5 PAM -4, CHRM5 antagonist -5, M1 PAM -9, M5 ag 1 and CHRM1 antagonist 2.
CC1CC(C)(C)OC(C[N+]2(C)CCCCC2)O1 (stereo unspecified) was read as M1 ag -6, CHRM5 PAM -33, CHRM5 antagonist 31*, M1 PAM -15, M5 ag -20 and CHRM1 antagonist 35*.
`CSc1nc(O)c(C(c2ccc(O)cc2)c2c(O)nc(SC)[nH]c2=O)c(=O)[nH]1` gave M1 ag 0, CHRM5 PAM 7, CHRM5 antagonist -8, M1 PAM 10, M5 ag 5 and CHRM1 antagonist -11.
For Cc1cccc(N2C(=O)c3cccc4c(N(C)CCO)ccc(c34)C2=O)c1 the results were M1 ag 23*, CHRM5 PAM -17, CHRM5 antagonist 23, M1 PAM -14, M5 ag 42* and CHRM1 antagonist 11.
For O=C(COC(=O)c1cnccn1)N=c1sccn1Cc1ccccc1Cl the results were M1 ag 1, CHRM5 PAM 0, CHRM5 antagonist 1, M1 PAM 6, M5 ag 1 and CHRM1 antagonist -8.
Cc1c(C(=O)NNC(=O)c2csc(N3CCOCC3)n2)oc2ccc(Br)cc12 was read as M1 ag 2, CHRM5 PAM -4, CHRM5 antagonist 0, M1 PAM 4, M5 ag 1 and CHRM1 antagonist -22.
CC[C@]12c3[nH]c4cc(-c5ccco5)ccc4c3CCN1C(=O)[C@@H](CC(=O)NCCCOC)C[C@@H]2C(=O)N1CCN(C(=O)C2CC2)CC1 was read as M1 ag -3, CHRM5 PAM 1, CHRM5 antagonist -7, M1 PAM 5, M5 ag 0 and CHRM1 antagonist -8.
